Results reported in article PMC10731006 (Heliyon, 2023).
Converted amounts (≈) assume the structure as drawn. Read-outs that look alike come from different tables or passages of the source.

What was measured:
[1] = system: glioblastoma (U-87 MG) cells; experiment: MTT cytotoxicity assay, U-87 MG; format: cell-based, human; conditions: for SI U87 (selectivity index): IC50 in HDF / IC50 in U87, 96 h; for IC50: read-out: IC50 U87
Summary of the method: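 U-87 MG cells were cultured in DMEM with 10% FCS, 2 mM L-glutamine and 1% penicillin-streptomycin at 37 °C, 5% CO2. Seeding was 1 × 10^4 cells/ml; after overnight adherence, test compound diluted in medium (six final levels, 1–600) was applied for 96 h alongside DMSO-matched and cisplatin controls. Read-out: MTT 5 mg/ml for 4 h, DMSO solubilisation, A540, in triplicate, IC50 fitted. SI = IC50 in HDF / IC50 in U87.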

[2] = system: human dermal fibroblast (HDF, human dermal cell line); experiment: MTT cytotoxicity assay, normal cells; format: cell-based; conditions: read-out: IC50 HDF
Summary of the method: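 Human dermal fibroblasts were maintained in DMEM with 10% FCS, 2 mM L-glutamine and 1% penicillin-streptomycin (37 °C, 5% CO2). They were seeded at 1 × 10^4 cells/ml, allowed to adhere overnight, then treated 96 h with serially diluted test compound (six final levels, 1–600) beside DMSO-matched vehicle and cisplatin controls. Then MTT 5 mg/ml was added for 4 h, formazan taken up in DMSO, and absorbance read at 540 nm, in triplicate. IC50 was fitted.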

[3] = system: breast cancer (MCF7) cells; experiment: MTT cytotoxicity assay, MCF7; format: cell-based, human; conditions: for SI MCF-7 (selectivity index): IC50 in HDF / IC50 in MCF-7, 96 h; for IC50: read-out: IC50 MCF-7
Summary of the method: (§1)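 Cells were grown in RPMI 1640 with 10% FCS, 2 mM L-glutamine and 1% penicillin-streptomycin at 37 °C under 5% CO2. They were seeded at 1 × 10^4 cells/ml, left overnight to adhere, and exposed 96 h to test compound diluted in medium (six final levels, 1–600), with DMSO-matched and cisplatin controls. MTT at 5 mg/ml was added for 4 h, formazan dissolved in DMSO, and A540 read, in triplicate. IC50 was fitted from the data. SI = IC50 in HDF / IC50 in this line.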

[4] = system: HDF, U87, MCF-7 and A549 cells; experiment: Morphological analysis; format: cell-based, human; conditions: 96 h, treatment at the respective IC50 for each cell line
Summary of the method: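 HDF, U87, MCF-7 and A549 cells were seeded at 1 × 10^4 cells/ml in flat-bottom plates and adhered overnight. They were then treated 96 h with test compound serially diluted in medium (final 1–600 μM/ml). Controls were untreated and DMSO-matched wells, plus cisplatin at 1–100 μM/mL. Cells were fixed in ice-cold methanol for 30 min at 4 °C, stained with hematoxylin, and viewed by inverted light microscopy.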

[5] = system: non-small cell lung cancer (A549) cells; experiment: MTT cytotoxicity assay, A549; format: cell-based, human; conditions: for SI A549 (selectivity index): IC50 in HDF / IC50 in A549, 96 h; for IC50: read-out: IC50 A549
Summary of the method: as §1

[6] = system: Pseudomonas aeruginosa (ATCC 13048); experiment: Micro-broth dilution assay; format: cell-based; conditions: ATCC13048, read-out: MIC PA
B. subtilis (ATCC 6633) = experiment: Micro-broth dilution assay; format: cell-based; conditions: Bacillus subtilis, ATCC6633, read-out: MIC BS
[7] = system: Bacillus cereus (ATCC 11778); experiment: Micro-broth dilution assay; format: cell-based; conditions: ATCC11778, read-out: MIC BC
[8] = system: Escherichia coli (ATCC 25922); experiment: Micro-broth dilution assay; format: cell-based; conditions: ATCC25922, read-out: MIC EC
[9] = ABTS radical scavenging assay
[10] = system: Pseudomonas aeruginosa (ATCC 13048); experiment: Agar diffusion test, P. aeruginosa; format: cell-based; conditions: ATCC13048, read-out: Zone of inhibition PA
[11] = system: Gram-positive and Gram-negative bacterial test strains; experiment: Antibacterial activity, whole panel of test strains; format: cell-based; conditions: agar diffusion
Summary of the method: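 Disc diffusion followed CLSI (2012). Test compound at 10, 50 and 100 μg/disc was loaded on 6-mm blank filter discs laid on Mueller Hinton agar seeded at 10^6 cells/ml. Strains were S. aureus ATCC 10145, B. cereus ATCC 11778, B. subtilis ATCC 6633, P. aeruginosa ATCC 13048 and E. coli ATCC 25922. Inhibition zones were recorded.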

[12] = system: Staphylococcus aureus (ATCC 10145); experiment: Agar diffusion test, S. aureus; format: cell-based; conditions: ATCC10145, read-out: Zone of inhibition SA
[13] = system: Escherichia coli (ATCC 25922); experiment: Agar diffusion test, E. coli; format: cell-based; conditions: ATCC25922, read-out: Zone of inhibition EC
[14] = system: cancer cell lines (U87, MCF-7 and A549) compared to normal cells (HDF); experiment: MTT cytotoxicity, cancer cell lines compared to normal cells; format: cell-based, human; conditions: 96 h treatment
Summary of the method: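 A549 and MCF7 grown in RPMI 1640, HDF and U87 in DMEM, each with 10% FCS, 2 mM L-glutamine, 1% pen-strep, 37 °C, 5% CO2. Cells at 1 × 10^4 cells/ml were adhered overnight, then exposed 96 h to test compound (final 1–600 […] in medium). Controls were blank, untreated, DMSO-matched and cisplatin (1–100 μM/mL). MTT 5 mg/ml for 4 h; DMSO-solubilised formazan read at 540 nm, triplicate. IC50 from curve fitting; selectivity index = HDF IC50 / cancer-line IC50.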

[15] = system: Staphylococcus aureus (ATCC 10145); experiment: Micro-broth dilution assay; format: cell-based; conditions: ATCC10145, read-out: MIC SA
[16] = DPPH radical scavenging assay
[17] = system: Bacillus cereus (ATCC 11778); experiment: Agar diffusion test, B. cereus; format: cell-based; conditions: ATCC11778, read-out: Zone of inhibition BC

Compound | SI U87 (selectivity index) [1] | SI MCF-7 (selectivity index) [3] | SI A549 (selectivity index) [5] | MIC [6] | MIC (B. subtilis (ATCC 6633)) | MIC [7] | MIC [8] | IC50 ± SD, ABTS [9] | % inhibition ±SD, ABTS ([9]; 5 μg/ml) | % inhibition ±SD, ABTS ([9]; 10 μg/ml) | % inhibition ±SD, ABTS ([9]; 25 μg/ml) | % inhibition ±SD, ABTS ([9]; 50 μg/ml) | % inhibition ±SD, ABTS ([9]; 100 μg/ml) | IC50 ([1]; Homo sapiens, U-87 MG, 96 h) | zone of inhibition at 100 µg/disc [10] | zone of inhibition at 300 µg/disc [10] | zone of inhibition at 500 µg/disc [10] | IC50 ([2]; Homo sapiens, Fibroblast, 96 h) | inhibition zones, range over susceptible strains [11] | zone of inhibition at 100 µg/disc [12] | other results
N.N.[Cl][Pt][Cl] [Cisplatin, reference compound] | 1.5 | 1.5 | 1.3 |  |  |  |  |  |  |  |  |  |  |  |  |  |  |  |  |  | IC50 ([1]; MTT, 96 h treatment): 28.3 ± 5.3 µM; IC50 ([2]; MTT, 96 h treatment): 40.9 ± 5.4 µM; IC50 ([3]; MTT, 96 h treatment): 26.9 ± 4.7 µM; morphological changes of treated cancer cells [4]: became rounded and separated from each other, shrank, and underwent nuclear condensation; IC50 ([5]; MTT, 96 h treatment): 30.4 ± 5.2 µM
COC(=O)c1cn(C2CC2)c2cc(N3CCN(C(=O)c4c(C)nnn4-c4ccc(Cl)cc4)CC3)c(F)cc2c1=O [Compound 6c, methyl 7-(4-(1-(4-chlorophenyl)-4-methyl-1H-1,2,3-triazole-5-carbonyl)piperazin-1-yl)-1-cyclopropyl-6-fluoro-4-oxo-1,4-dihydroquinoline-3-carboxylate] | 23.9 | 4.8 | 1.2 | 500 µg/mL (≈ 885 µM) | > 500 µg/mL | 500 µg/mL (≈ 885 µM) | > 500 µg/mL | 35.1 ± 2.0 µg/mL (≈ 62.1 µM) | 14.8 ± 0.6% | 33.3 ± 0.8% | 42.7 ± 0.4% | 59.8 ± 0.3% | 65.7 ± 0.1% | 12.3 ± 5.5 µM | 12.3 ± 0.6 mm | 14.6 ± 0.6 mm | 16.3 ± 0.6 mm | 294 ± 11.4 µM | 13 to 16 mm | 10.6 ± 1.2 mm | zone of inhibition at 300 µg/disc [12]: 12.3 ± 0.6 mm; zone of inhibition at 500 µg/disc [12]: 13.3 ± 0.3 mm; IC50 ([3]; Homo sapiens, MCF7, 96 h): 61.6 ± 11.1 µM; zone of inhibition at 100 µg/disc [13]: 11.3 ± 0.7 mm; zone of inhibition at 300 µg/disc [13]: 13.6 ± 1.2 mm; zone of inhibition at 500 µg/disc [13]: 14.6 ± 0.3 mm; IC50 ([5]; Homo sapiens, A549, 96 h): 239 ± 7.9 µM; cytotoxic / anti-proliferative activity in words [14]: significant cytotoxic activity against only U-87 and MCF-7 cancer cell lines; MIC [15]: > 500 µg/mL; IC50 ± SD, DPPH [16]: 43.1 ± 1.8 µg/mL (≈ 76.3 µM); % inhibition ±SD, DPPH ([16]; 10 μg/ml): 24.6 ± 1.8%; % inhibition ±SD, DPPH ([16]; 25 μg/ml): 31.7 ± 0.3%; % inhibition ±SD, DPPH ([16]; 50 μg/ml): 52.2 ± 0.2%; % inhibition ±SD, DPPH ([16]; 100 μg/ml): 71.4 ± 0.7%; zone of inhibition at 100 µg/disc [17]: 12.7 ± 0.6 mm; zone of inhibition at 300 µg/disc [17]: 13.7 ± 1.1 mm; zone of inhibition at 500 µg/disc [17]: 15.3 ± 0.7 mm
COC(=O)c1cn(C2CC2)c2cc(N3CCN(C(=O)c4c(C)nnn4-c4ccc(C(F)(F)F)cc4)CC3)c(F)cc2c1=O [Compound 6d, methyl 7-(4-(1-(4-trifluoromethylphenyl)-4-methyl-1H-1,2,3-triazole-5-carbonyl)piperazin-1-yl)-1-cyclopropyl-6-fluoro-4-oxo-1,4-dihydroquinoline-3-carboxylate] | 111.4 | 3.4 | 1.4 | 500 µg/mL (≈ 835 µM) | > 500 µg/mL | > 500 µg/mL | > 500 µg/mL | 31.7 ± 1.9 µg/mL (≈ 53 µM) | 21.1 ± 1.0% | 33.7 ± 0.7% | 42.8 ± 0.3% | 61.6 ± 0.6% | 66.5 ± 0.6% | 3.82 ± 2.9 µM | 11.7 ± 0.6 mm | 13 ± 0.3 mm | 13.3 ± 0.6 mm | 425 ± 18.5 µM | 12–14 mm | 10.3 ± 0.6 mm | zone of inhibition at 300 µg/disc [12]: 12.3 ± 0.6 mm; zone of inhibition at 500 µg/disc [12]: 14.6 ± 1.2 mm; IC50 ([3]; Homo sapiens, MCF7, 96 h): 124 ± 10.6 µM; zone of inhibition at 100 µg/disc [13]: 8.3 ± 1.5 mm; zone of inhibition at 300 µg/disc [13]: 10.3 ± 0.7 mm; zone of inhibition at 500 µg/disc [13]: 12.6 ± 0.7 mm; IC50 ([5]; Homo sapiens, A549, 96 h): 308 ± 12.1 µM; cytotoxic / anti-proliferative activity in words [14]: significant cytotoxic activity against only U-87 and MCF-7 cancer cell lines; MIC [15]: 500 µg/mL (≈ 835 µM); IC50 ± SD, DPPH [16]: 58.8 ± 1.7 µg/mL (≈ 98.2 µM); % inhibition ±SD, DPPH ([16]; 5 μg/ml): 13.8 ± 0.2%; % inhibition ±SD, DPPH ([16]; 10 μg/ml): 26.0 ± 0.9%; % inhibition ±SD, DPPH ([16]; 25 μg/ml): 42.1 ± 0.6%; % inhibition ±SD, DPPH ([16]; 50 μg/ml): 46.2 ± 0.3%; % inhibition ±SD, DPPH ([16]; 100 μg/ml): 68.7 ± 0.1%; zone of inhibition at 100 µg/disc [17]: 9.6 ± 1.2 mm; zone of inhibition at 300 µg/disc [17]: 11 mm; zone of inhibition at 500 µg/disc [17]: 13.3 ± 0.6 mm
